Assay results as given in ChEMBL document CHEMBL3526129, “Species differences in tissue distribution and enzyme activities of arylacetamide deacetylase in human, rat, and mouse” (Drug Metab Dispos, 2012).

Key:
Type in all cases: ADME
[1] = substrate: CCOc1ccc(NC(C)=O)cc1; experiment: Activity of AADAC in rat jejunum microsome
Summary of the method: (§1)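 Hydrolase activity of tissue microsomes in 0.2 ml mixtures of 100 mM potassium phosphate (pH 7.4). Microsomal protein: 0.4 mg/ml for flutamide (0.025–0.75 mM) and phenacetin (0.05–4 mM); 0.5 mg/ml for rifampicin (0.005–1 mM). Products measured were FLU-1, p-phenetidine and 25-deacetylrifampicin, within linear ranges. Three independent experiments.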

[2] = substrate: CCOc1ccc(NC(C)=O)cc1; experiment: Activity of rat recombinant AADAC
Summary of the method: (§2)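 Sf21 insect cells were infected with baculovirus carrying intact human, rat or mouse AADAC, harvested after 7 days, and homogenized by freeze-thaw. Homogenate was incubated in 100 mM potassium phosphate (pH 7.4). Flutamide (0.025–0.75 mM) used 0.4 mg/ml; phenacetin (0.05–4 mM) used 0.4 mg/ml for human and 0.2 mg/ml for rat or mouse; rifampicin (0.005–1 mM) used 0.5 mg/ml. Activity was normalized to immunoblot-derived AADAC expression units. Triplicate determinations.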

[3] = substrate: CCOc1ccc(NC(C)=O)cc1; experiment: Activity of AADAC in rat lung microsome; summary of the method: as §1
[4] = substrate: CCOc1ccc(NC(C)=O)cc1; experiment: Activity of AADAC in rat kidney microsome; summary of the method: as §1
[5] = substrate: CCOc1ccc(NC(C)=O)cc1; experiment: Activity of AADAC in rat liver microsome; summary of the method: as §1
[6] = substrate: CCOc1ccc(NC(C)=O)cc1; experiment: Activity of AADAC in human kidney microsome; summary of the method: as §1
[7] = substrate: CCOc1ccc(NC(C)=O)cc1; experiment: Activity of AADAC in human lung microsome; summary of the method: as §1
[8] = substrate: CO[C@H]1/C=C/O[C@@]2(C)Oc3c(C)c(O)c4c(O)c(c(/C=N/N5CCN(C)CC5)c(O)c4c3C2=O)NC(=O)/C(C)=C\C=C\[C@H](C)[C@H](O)[C@@H](C)[C@@H](O)[C@@H](C)[C@H](OC(C)=O)[C@@H]1C; experiment: (§3) Activity of AADAC in human jejunum microsome; summary of the method: as §1
[9] = substrate: CCOc1ccc(NC(C)=O)cc1; experiment: as §3; summary of the method: as §1
[10] = substrate: CO[C@H]1/C=C/O[C@@]2(C)Oc3c(C)c(O)c4c(O)c(c(/C=N/N5CCN(C)CC5)c(O)c4c3C2=O)NC(=O)/C(C)=C\C=C\[C@H](C)[C@H](O)[C@@H](C)[C@@H](O)[C@@H](C)[C@H](OC(C)=O)[C@@H]1C; experiment: (§4) Activity of AADAC in human liver microsome; summary of the method: as §1
[11] = substrate: CCOc1ccc(NC(C)=O)cc1; experiment: as §4; summary of the method: as §1
[12] = substrate: CO[C@H]1/C=C/O[C@@]2(C)Oc3c(C)c(O)c4c(O)c(c(/C=N/N5CCN(C)CC5)c(O)c4c3C2=O)NC(=O)/C(C)=C\C=C\[C@H](C)[C@H](O)[C@@H](C)[C@@H](O)[C@@H](C)[C@H](OC(C)=O)[C@@H]1C; experiment: (§5) Activity of human recombinant AADAC; summary of the method: as §2
[13] = substrate: CCOc1ccc(NC(C)=O)cc1; experiment: as §5; summary of the method: as §2
[14] = substrate: CCOc1ccc(NC(C)=O)cc1; experiment: Activity of mouse recombinant AADAC; summary of the method: as §2
[15] = substrate: CCOc1ccc(NC(C)=O)cc1; experiment: Activity of AADAC in mouse kidney microsome; summary of the method: as §1
[16] = substrate: CCOc1ccc(NC(C)=O)cc1; experiment: Activity of AADAC in mouse jejunum microsome; summary of the method: as §1
[17] = substrate: CCOc1ccc(NC(C)=O)cc1; experiment: Activity of AADAC in mouse lung microsome; summary of the method: as §1
[18] = substrate: CCOc1ccc(NC(C)=O)cc1; experiment: Activity of AADAC in mouse liver microsome; summary of the method: as §1

B1: Arylacetamide deacetylase (Rattus norvegicus) (protein)
chain: MGRTIFLLISVVLVAYYIYIPLPDDIEEPWKIILGNTLLKLGGDLASFGELLGLNHFMDTVQLFMRFQVVPPTSDENVTVMETDFNSVPVRIYIPKRKSTTLRRGLFFIHGGGWCLGSAAYFMYDTLSRRTAHRLDAVVVSTDYGLAPKYHFPKQFEDVYHSLRWFLQEDILEKYGVDPRRVGVSGDSAGGNLTAAVTQQILQDPDVKIKLKVQALIYPALQALDMNVPSQQENSQYPLLTRSLLIRFWSEYFTTDRDLEKAMLLNQHVPVEFSHLLQFVNWSSLLPQRYKKGYFYKTPTPGSLELAQKYPGFTDVKACPLLANDSILHHLPMTYIITCQYDVLRDDGLMYVKRLQNTGVHVTHHHIEDGFHGALTLPGLKITYRMQNQYLNWLHKNL
[1]
  Km: 4.6 mM
  Vmax: 0.0003 µmol/min/mg
[2]
  Km: 5.8 mM
[3]
  Km: 5.3 mM
  Vmax: 0.0001 µmol/min/mg
[4]
  Km: 9.3 mM
  Vmax: 0.0006 µmol/min/mg
[5]
  Km: 29.8 mM
  Vmax: 0.0059 µmol/min/mg

B2: Arylacetamide deacetylase (Homo sapiens) (protein)
chain: MGRKSLYLLIVGILIAYYIYTPLPDNVEEPWRMMWINAHLKTIQNLATFVELLGLHHFMDSFKVVGSFDEVPPTSDENVTVTETKFNNILVRVYVPKRKSEALRRGLFYIHGGGWCVGSAALSGYDLLSRWTADRLDAVVVSTNYRLAPKYHFPIQFEDVYNALRWFLRKKVLAKYGVNPERIGISGDSAGGNLAAAVTQQLLDDPDVKIKLKIQSLIYPALQPLDVDLPSYQENSNFLFLSKSLMVRFWSEYFTTDRSLEKAMLSRQHVPVESSHLFKFVNWSSLLPERFIKGHVYNNPNYGSSELAKKYPGFLDVRAAPLLADDNKLRGLPLTYVITCQYDLLRDDGLMYVTRLRNTGVQVTHNHVEDGFHGAFSFLGLKISHRLINQYIEWLKENL
[6]
  Km: 2.3 mM
  Vmax: 0.0004 µmol/min/mg
[7]
  Km: 7.4 mM
  Vmax: 0.0008 µmol/min/mg
[8]
  Km: 0.3 mM
  Vmax: 0.000212 µmol/min/mg
[9]
  Km: 2.5 mM
  Vmax: 0.01 µmol/min/mg
[10]
  Km: 0.4 mM
  Vmax: 0.000273 µmol/min/mg
[11]
  Km: 3.3 mM
  Vmax: 0.0036 µmol/min/mg
[12]
  Km: 0.2 mM
[13]
  Km: 1.8 mM

B3: Arylacetamide deacetylase (Mus musculus) (protein)
chain: MGKTISLLISVVLVAYYLYIPLPDAIEEPWKVVWETAFVKIGTDLASFGELLGISHFMETIQLLMSFQEVPPTSDEHVTVMETAFDSVPVRIYIPKRKSMALRRGLFYIHGGGWCLGSAAHFSYDTLSRWTAHKLDAVVVSTDYGLAPKHHFPRQFEDVYRSLRWFLQEDVLEKYGVDPRRVGVSGDSAGGNLAAAVTQQLIQDPDVKIKLKVQALIYPALQALDTNVPSQQEGSHFPVLTRSLMVRFWSEYFTTDRGLEKAMLLNQHVPMESSHLLQFVNWSSLLPERYKKSPVYKNPTPGSSELAQKYPGFIDVKACPLLANDNILHHLPKTYIITCQYDVLRDDGLMYVKRLQNVGVHVTHHHVEDGFHGTFSFPGLKLSERMKNQYLSWLIKNL
[14]
  Km: 1.6 mM
[15]
  Km: 7.1 mM
  Vmax: 0.0029 µmol/min/mg
[16]
  Km: 11.2 mM
  Vmax: 0.0014 µmol/min/mg
[17]
  Km: 2.9 mM
  Vmax: 0.0001 µmol/min/mg
[18]
  Km: 9.8 mM
  Vmax: 0.0171 µmol/min/mg
